Reference: ChEMBL document CHEMBL4118021, “Studies of TAK1-centered polypharmacology with novel covalent TAK1 inhibitors” (Bioorg Med Chem, 2017)
Activity calls are given as the source filed them. The calls are words filed in the database; no cut-off is given here.

How the values were obtained:
[1] = Increase in secretion of basic-FGF in TNFalpha activated RA patient-derived synovial fibroblasts at 0.6 to 3 uM preincubated for 3 hrs followed by TNFalpha stimulation measured after 18 hrs by sandwich immunoassay; conditions: human
Method in brief: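 Primary RA patient synovial fibroblasts (donor RA2159) were seeded at 1000 cells/well, grown about 24 h, then starved overnight and again about 4 h in basal medium with 0.1% BSA. Cells were pre-incubated 3 h with inhibitor (0.6 or 3 μM) or DMSO, then stimulated 18 h with 10 ng/mL TNFα. Paired wells were pooled, in biological duplicate. Pooled supernatants were diluted 1:3 and read on Luminex bead sandwich immunoassays, with mock-medium background and spiked-ligand controls.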

PANC-1 = experiment: Antiproliferative activity against human PANC1 cells harboring KRAS G12D mutant after 72 hrs by CellTiter-Glo assay; assay type: functional, cell-based; conditions: PANC-1, 72 h
ASPC1 = experiment: Antiproliferative activity against human AsPC1 cells harboring KRAS G12D mutant after 72 hrs by CellTiter-Glo assay; assay type: functional, cell-based; conditions: ASPC1, 72 h
SW-620 = experiment: Antiproliferative activity against human SW620 cells harboring KRAS G12V mutant after 72 hrs by CellTiter-Glo assay; assay type: functional, cell-based; conditions: SW-620, 72 h
[2] = target: T1, Mitogen-activated protein kinase kinase kinase 7 (Homo sapiens) (UniProt O43318); experiment: Inhibition of TAK1 in RA patient-derived synovial fibroblasts assessed as inhibition of TNFalpha-induced cytokine secretion at 3 uM preincubated for 3 hrs followed by TNFalpha stimulation measured after 18 hrs by sandwich immunoassay
T1 sequence (whole entry): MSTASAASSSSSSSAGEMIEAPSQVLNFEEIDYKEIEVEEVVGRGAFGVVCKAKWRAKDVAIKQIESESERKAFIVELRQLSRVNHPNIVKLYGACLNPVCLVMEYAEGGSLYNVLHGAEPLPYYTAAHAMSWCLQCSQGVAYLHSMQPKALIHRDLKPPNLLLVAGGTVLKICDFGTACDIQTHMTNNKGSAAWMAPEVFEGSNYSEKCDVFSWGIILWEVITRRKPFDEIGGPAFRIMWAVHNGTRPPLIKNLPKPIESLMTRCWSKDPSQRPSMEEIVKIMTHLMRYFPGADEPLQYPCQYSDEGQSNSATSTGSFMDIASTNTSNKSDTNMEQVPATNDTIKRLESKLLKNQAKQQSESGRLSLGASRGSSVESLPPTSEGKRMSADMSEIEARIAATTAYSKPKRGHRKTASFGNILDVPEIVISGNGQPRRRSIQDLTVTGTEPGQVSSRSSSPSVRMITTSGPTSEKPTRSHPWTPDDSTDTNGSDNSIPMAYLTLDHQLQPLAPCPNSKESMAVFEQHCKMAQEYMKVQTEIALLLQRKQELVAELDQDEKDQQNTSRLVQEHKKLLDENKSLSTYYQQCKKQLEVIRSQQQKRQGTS
Method in brief: (§1)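 Primary RA synovial fibroblasts (donor RA2159) seeded 1000 cells/well and grown ~24 h at 37 °C, 5% CO2. Starved overnight in basal medium, then ~4 h in basal medium with 0.1% BSA. Two adjacent wells pooled per replicate, in biological duplicate. Supernatants diluted 1:3 and run on Luminex 27-plex/21-plex sandwich immunoassays for 48 analytes, with spiked-ligand and mock-supernatant background controls.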

BaF3 [3] = experiment: Antiproliferative activity against mouse BA/F3 cells harboring KRAS G12D mutant after 72 hrs in presence of IL-3 by CellTiter-Glo assay; assay type: functional, cell-based; conditions: BaF3, 72 h
[4] = Antiproliferative activity against human SW156 cells harboring wild type KRAS after 72 hrs by CellTiter-Glo assay; assay type: functional, cell-based
[5] = target: T1, Mitogen-activated protein kinase kinase kinase 7 (Homo sapiens); experiment: Inhibition of TAK1 in RA patient-derived synovial fibroblasts assessed as inhibition of IL-1alpha-induced cytokine secretion at 3 uM preincubated for 3 hrs followed by IL-1alpha stimulation measured after 18 hrs by sandwich immunoassay; method in brief: as §1
[6] = Antiproliferative activity against human URMC6 cells harboring wild type KRAS after 72 hrs by CellTiter-Glo assay; assay type: functional, cell-based
BaF3 [7] = experiment: Antiproliferative activity against mouse BA/F3 cells harboring KRAS G12D mutant after 72 hrs by CellTiter-Glo assay; assay type: functional, cell-based; conditions: BaF3, 72 h
[8] = target: T1, Mitogen-activated protein kinase kinase kinase 7 (Homo sapiens); experiment: Inhibition of biotin-labeled N-(2-(2-(2-(2-(4-(4-((4-((2-Acrylamidophenyl)amino)-5-chloropyrimidin-2-yl)amino)phenyl)piperazin-1-yl)ethoxy)ethoxy)ethoxy)ethyl)-5-((3aS,4S,6aR)-2-oxohexahydro-1H-thieno[3,4-d]imidazol-4-yl)pentanamide probe binding to TAK1 in human NCI-H358 cells at 10 uM after 6 hrs by immunoblot based competitive pull down assay; assay type: cell-based
Method in brief: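 H358 cells given 1 or 10 μM compound for 6 h, medium removed, cells rinsed twice with cold PBS and lysed in MPER buffer. Lysates incubated overnight at 4 °C with 1 μM biotinylated covalent probe, captured on streptavidin beads, and TAK1 recovery assessed by immunoblotting with anti-TAK1 antibody.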

[9] = target: T1, Mitogen-activated protein kinase kinase kinase 7 (Homo sapiens); experiment: Inhibition of TAK1 in RA patient-derived synovial fibroblasts assessed as inhibition of poly(I:C)-induced cytokine secretion at 3 uM preincubated for 3 hrs followed by poly(I:C) stimulation measured after 18 hrs by sandwich immunoassay; method in brief: as §1
SK-CO-1 = experiment: Antiproliferative activity against human SKCO1 cells harboring KRAS G12V mutant after 72 hrs by CellTiter-Glo assay; assay type: functional, cell-based; conditions: SK-CO-1, 72 h
[10] = target: T2, Mitogen-activated protein kinase kinase kinase 7 (Homo sapiens, UniProt O43318); experiment: Inhibition of TAK1 (unknown origin) by LanthaScreen assay
T2 sequence (O43318 whole entry): T1 sequence (whole entry)

BaF3 [11] = experiment: Antiproliferative activity against mouse BA/F3 cells after 72 hrs by CellTiter-Glo assay; assay type: cell-based; conditions: BaF3, 72 h
BaF3 [12] = experiment: Antiproliferative activity against mouse BA/F3 cells harboring NRAS G12D mutant after 72 hrs in presence of IL-3 by CellTiter-Glo assay; assay type: functional, cell-based; conditions: BaF3, 72 h
Method in brief: (§2)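 Ba/F3 parental or RAS-transformed cells were seeded at 1000 viable cells/well, without or with IL-3 as the line states, at 37 °C and 5% CO2. After 4 h, nine four-fold serial dilutions were added in triplicate (final 0.5–30,000 nM, 0.3% DMSO). DMSO wells served as 100% viability.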

BaF3 [13] = experiment: Antiproliferative activity against mouse BA/F3 cells harboring NRAS G12D mutant after 72 hrs by CellTiter-Glo assay; assay type: functional, cell-based; conditions: BaF3, 72 h; method in brief: as §2
NALM-6 = experiment: Antiproliferative activity against human NALM6 cells harboring NARS A146T mutant at […] to […] nM after 72 hrs by CellTiter-Glo assay; assay type: functional, cell-based
HEL = experiment: Antiproliferative activity against human HEL cells at […] to […] nM after 72 hrs by CellTiter-Glo assay; assay type: functional, cell-based
MOLM-14 = experiment: Antiproliferative activity against human MOLM14 cells harboring FLT3-ITD mutant at […] to […] nM after 72 hrs by CellTiter-Glo assay; assay type: functional, cell-based
U-937 = experiment: Antiproliferative activity against human U937 cells at […] to […] nM after 72 hrs by CellTiter-Glo assay; assay type: functional, cell-based
NCI-H23 = experiment: Antiproliferative activity against human NCI-H23 cells harboring KRAS G12C mutant after 72 hrs by CellTiter-Glo assay; assay type: functional, cell-based; conditions: for IC50: NCI-H23, 72 h
Method in brief: (§3)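 NCI-H23 or NCI-H358 cells seeded at 2000 cells/well and grown 48 h before drug. Varying doses were added and cells incubated 72 h. Viability was read as CellTiter-Glo luminescence, and growth-inhibition IC50 was calculated from dose-response curves.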

NCI-H358 = experiment: Antiproliferative activity against human NCI-H358 cells harboring KRAS G12C mutant after 72 hrs by CellTiter-Glo assay; assay type: functional, cell-based; method in brief: as §3

IC50 (BaF3 [3]) [nM] | IC50 (BaF3 [7]) [nM] | IC50 [10] [nM] | IC50 (BaF3 [11]) [nM] | SMILES | also measured
60 | 191 | – | – | CCC(=O)Nc1ccccc1Oc1nc(Nc2ccc(N3CCN(C)CC3)cc2)ncc1Cl | IC50 (PANC-1): 1360 nM; IC50 (ASPC1): 2700 nM; IC50 (SW-620): 707 nM; inhibition [2]: inactive; IC50 [4]: 3730 nM; inhibition [5]: inactive; IC50 [6]: 444 nM; inhibition [8]: inactive; inhibition [9]: inactive; IC50 (SK-CO-1): 213 nM
1190 | 181 | 57 | 1340 | C=CC(=O)Nc1ccccc1Oc1nc(Nc2ccc(N3CCN(C)CC3)cc2)ncc1C1CC1 | –
763 | 962 | 83 | 838 | C=CC(=O)Nc1ccccc1Sc1nc(Nc2ccc(N3CCN(C)CC3)cc2)ncc1Cl | –
555 | 44 | 3.3 | 234 | C=CC(=O)Oc1ccccc1Nc1nc(Nc2ccc(N3CCN(C)CC3)cc2)ncc1Cl | –
357 | 113 | 92 | 385 | C=CC(=O)Nc1ccccc1Oc1nc(Nc2ccc(N3CCN(C)CC3)cc2)ncc1C | –
310 | 57 | 75 | 476 | C=CC(=O)Nc1ccccc1Oc1nc(Nc2ccc(N3CCN(C)CC3)cc2)ncc1OC | –
376 | 31 | 25 | 206 | CN1CCN(c2ccc(Nc3ncc(Cl)c(Nc4ccccc4NC(=O)CCl)n3)cc2)CC1 | IC50 (BaF3 [12]): 178 nM; IC50 (BaF3 [13]): 10 nM; Activity (NCI-H358): Active; Activity (NALM-6): inactive; Activity (HEL): inactive; inhibition [8]: Active; Activity (NCI-H23): Active; Activity (MOLM-14): Active; Activity (U-937): Active
– | 905 | 3010 | 3270 | C=CC(=O)Nc1ccccc1-n1ccc2cnc(Nc3ccc(N4CCN(C)CC4)cc3)nc21 | IC50 (BaF3 [13]): 2040 nM
1400 | – | 950 | 1930 | C=CC(=O)Nc1ccccc1Oc1ccnc(Nc2ccc(N3CCN(C)CC3)cc2)n1 | –
9 | – | 1630 | – | CCC(=O)Nc1ccccc1Nc1nc(Nc2ccc(N3CCN(C)CC3)cc2)ncc1Cl | IC50 (PANC-1): 426 nM; IC50 (ASPC1): 73 nM; IC50 (SW-620): 247 nM; IC50 [4]: 363 nM; IC50 [6]: 263 nM; inhibition [8]: inactive; IC50 (SK-CO-1): 54 nM

The remaining lines, values behind:

SMILES | IC50 (BaF3 [3]) [nM] | IC50 (BaF3 [7]) [nM] | IC50 [10] [nM] | IC50 (BaF3 [11]) [nM] | also measured
CCN1CCN(Cc2ccc(NC(=O)c3ccc(C)c(Oc4ccnc5[nH]ccc45)c3)cc2C(F)(F)F)CC1 | – | – | – | – | Activity [1]: Non-Toxic
C=CC(=O)Nc1ccccc1Oc1nc(Nc2cnn(C3CCOCC3)c2)ncc1Cl | 719 | 69 | 4.6 | – | –
C=CC(=O)Oc1ccccc1Nc1nc(Nc2ccc(N3CCOCC3)cc2)ncc1Cl | 745 | 56 | 4.4 | 423 | IC50 (BaF3 [12]): 390 nM; IC50 (BaF3 [13]): 47 nM; Activity (NALM-6): inactive; Activity (HEL): inactive; Activity (MOLM-14): Active; Activity (U-937): Active
C=CC(=O)Oc1ccccc1Nc1nc(Nc2cccc(N3CCN(C(C)=O)CC3)c2)ncc1Cl | 460 | 280 | 1.7 | – | –
C=CC(=O)Nc1ccccc1Oc1nc(Nc2ccc(N3CCN(C)CC3)cc2)nc(N)c1Cl | 3530 | – | 2750 | – | –
Cn1cnc2c(F)c(Nc3ccc(Br)cc3Cl)c(C(=O)NOCCO)cc21 [SELUMETINIB] | > 10000 | 100 | – | – | IC50 (ASPC1): 64.2 nM; IC50 (SW-620): 15 nM; IC50 (SK-CO-1): 117 nM
CC(C)Nc1cc(-c2c[nH]c(C(=O)N[C@H](CO)c3cccc(Cl)c3)c2)c(Cl)cn1 [ULIXERTINIB] | 8610 | 468 | – | 2230 | IC50 (ASPC1): 849 nM; IC50 (SW-620): 499 nM; IC50 [4]: 1240 nM; IC50 (NCI-H23): 1000 nM; IC50 (SK-CO-1): 356 nM
C=CC(=O)Nc1ccccc1Oc1nc(Nc2cnn(C(F)F)c2)ncc1Cl | 414 | 67 | 7 | 539 | IC50 (BaF3 [12]): 277 nM; IC50 (BaF3 [13]): 92 nM; Activity (NALM-6): inactive; Activity (HEL): inactive; inhibition [8]: Active; Activity (MOLM-14): Active; Activity (U-937): Active
CCC(=O)Nc1ccccc1Oc1nc(Nc2cnn(CCOC)c2)ncc1Cl | 3600 | 923 | 1230 | 2080 | IC50 (ASPC1): 5020 nM; IC50 (SW-620): 1650 nM; inhibition [2]: inactive; inhibition [5]: inactive; IC50 [6]: 1490 nM; inhibition [8]: inactive; Activity (MOLM-14): Active; Activity (U-937): Active; inhibition [9]: inactive; IC50 (SK-CO-1): 2620 nM
C=CC(=O)Oc1ccccc1Nc1nc(Nc2cccc(N3CCOCC3)c2)ncc1Cl | 839 | – | 3.2 | – | inhibition [8]: Active
C=CC(=O)Nc1cc(NC(C)=O)ccc1Nc1nc(Nc2ccc(N3CCN(C)CC3)cc2)ncc1Cl | 3730 | 1350 | 1640 | – | –
C=CC(=O)Nc1ccccc1Oc1nc(Nc2cnn(C)c2)ncc1Cl | 859 | 308 | 7.3 | 2940 | IC50 (BaF3 [12]): 1020 nM; IC50 (BaF3 [13]): 179 nM
Cn1c(=O)n(-c2ccc(C(C)(C)C#N)cc2)c2c3cc(-c4cnc5ccccc5c4)ccc3ncc21 [DACTOLISIB] | – | – | – | – | IC50 (NCI-H23): 1000 nM
